Experimental findings from ChEMBL document CHEMBL4261600 (Eur J Med Chem, 2018) are described below.

The target of data set [1] is Dual specificity protein kinase CLK4 (Homo sapiens) (UniProt Q9HAZ1). The data set is described as follows: Binding affinity to wild-type human partial length CLK4 (R135 to K481 residues) expressed in bacterial expression system assessed as remaining unbound target protein level at 1000 nM by Kinomescan method relative to control. The procedure, abridged: (§1)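 KINOMEscan competition binding profile across a panel of 468 kinases and mutants, with the inhibitor tested at a single concentration of 1 μM. Binding is reported as percent of control, meaning signal relative to a DMSO control.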

Data set [2] addresses Serine/threonine-protein kinase MAK (Homo sapiens) (UniProt P20794). The data set is described as follows: Binding affinity to wild-type human partial length MAK (M1 to P314 residues) expressed in bacterial expression system assessed as remaining unbound target protein level at 1000 nM by Kinomescan method relative to control.
Data set [3] deals with Ribosomal protein S6 kinase alpha-5 (Homo sapiens) (UniProt O75582). The experiment in a line: Binding affinity to wild-type human partial length N-terminal RPS6KA5 kinase domain 1 expressed in bacterial expression system assessed as remaining unbound target protein level at 1000 nM by Kinomescan method relative to control.
Data set [4] has as its target cGMP-dependent protein kinase 1 (Homo sapiens) (UniProt Q13976). The experiment in a line: Binding affinity to wild-type human partial length PRKG1 (L339 to F686 residues) expressed in bacterial expression system assessed as remaining unbound target protein level at 1000 nM by Kinomescan method relative to control.
Data set [5] can be described thus: Clearance in beagle dog at 2 mg/kg, iv by LC-MS/MS analysis. Format: ADME, organism-based, Canis lupus familiaris. Conditions: in vivo.
The target in data set [6] is Ribosomal protein S6 kinase alpha-2 (Homo sapiens) (UniProt Q15349). The experiment in a line: Binding affinity to wild-type human partial length C-terminal RSK3 kinase domain 2 (V403 to K700 residues) expressed in bacterial expression system assessed as remaining unbound target protein level at 1000 nM by Kinomescan method relative to control. The method in brief: (§2)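 Profiled in a KINOMEscan binding panel with the inhibitor at a single concentration of 1 μM. Binding to each kinase was read out as percent of control, relative to a DMSO control. Strong binders were defined as those with a percent control value below 1.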

The target of data set [7] is Mitogen-activated protein kinase 4 (Homo sapiens) (UniProt P31152). The experiment in a line: Binding affinity to wild-type human partial length ERK4 (M1 to L365 residues) expressed in bacterial expression system assessed as remaining unbound target protein level at 1000 nM by Kinomescan method relative to control. The procedure, abridged:
(§3)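 KINOMEscan binding panel of 468 kinases/mutants. Inhibitor was tested at a single concentration of 1 μM. Binding is reported as percent of control, defined relative to a DMSO control.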

In data set [8] the target is Ribosomal protein S6 kinase alpha-3 (Homo sapiens) (UniProt P51812). The experiment in a line: Binding affinity to wild-type human partial length C-terminal RSK2 kinase domain 2 (V402 to S715 residues) expressed in mammalian expression system assessed as remaining unbound target protein level at 1000 nM by Kinomescan method relative to control. The method in brief:
as §2

Data set [9] is described as follows: Tmax in mouse at 3 mg/kg, iv by LC-MS/MS analysis. Format: ADME, organism-based. Conditions: in vivo.
The target of data set [10] is Serine/threonine-protein kinase PLK3 (Homo sapiens) (UniProt Q9H4B4). The data set is described as follows: Binding affinity to wild-type human partial length PLK3 (A42 to L334 residues) expressed in mammalian expression system assessed as remaining unbound target protein level at 1000 nM by Kinomescan method relative to control.
The target of data set [11] is Leukocyte tyrosine kinase receptor (Homo sapiens) (UniProt P29376). The experiment in a line: Binding affinity to wild-type human partial length LTK (P422 to S744 residues) expressed in bacterial expression system assessed as remaining unbound target protein level at 1000 nM by Kinomescan method relative to control. The procedure, abridged: as §3
Data set [12] concerns the target Mitogen-activated protein kinase kinase kinase 11 (Homo sapiens) (UniProt Q16584). The experiment in a line: Binding affinity to wild-type human partial length MLK3 (I77 to W399 residues) expressed in bacterial expression system assessed as remaining unbound target protein level at 1000 nM by Kinomescan method relative to control.
The target in data set [13] is Receptor tyrosine-protein kinase erbB-3 (Homo sapiens) (UniProt P21860). The data set is described as follows: Binding affinity to wild-type human partial length ERBB3 (G684 to A987 residues) expressed in mammalian expression system assessed as remaining unbound target protein level at 1000 nM by Kinomescan method relative to control. The procedure, abridged: as §3

In data set [14] the target is STE20/SPS1-related proline-alanine-rich protein kinase (Homo sapiens) (UniProt Q9UEW8). The data set is described as follows: Binding affinity to wild-type human partial length STK39 (P43 to I357 residues) expressed in mammalian expression system assessed as remaining unbound target protein level at 1000 nM by Kinomescan method relative to control.
Data set [15] has as its target Serine/threonine-protein kinase ULK3 (Homo sapiens) (UniProt Q6PHR2). The data set is described as follows: Binding affinity to wild-type human partial length ULK3 (M1 to Q290 residues) expressed in mammalian expression system assessed as remaining unbound target protein level at 1000 nM by Kinomescan method relative to control.
Data set [16] addresses Inhibitor of nuclear factor kappa-B kinase subunit beta (Homo sapiens) (UniProt O14920). The experiment in a line: Binding affinity to wild-type human full length IKK-beta (M1 to S756 residues) expressed in mammalian expression system assessed as remaining unbound target protein level at 1000 nM by Kinomescan method relative to control. The procedure, abridged:
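Single-point competition binding screen across a panel of 468 kinases and mutants, with the inhibitor at 1 μM. Binding is read out as percent of a DMSO control, and targets below 1 percent control were classed as strong binders.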

Data set [17] concerns the target Serine/threonine-protein kinase Chk2 (Homo sapiens) (UniProt O96017). The experiment in a line: Binding affinity to wild-type human partial length CHEK2 (S253 to E574 residues) expressed in bacterial expression system assessed as remaining unbound target protein level at 1000 nM by Kinomescan method relative to control.
The target in data set [18] is Serine/threonine-protein kinase PAK 5 (Homo sapiens) (UniProt Q9P286). The experiment in a line: Binding affinity to wild-type human partial length PAK7 (Y400 to H719 residues) expressed in bacterial expression system assessed as remaining unbound target protein level at 1000 nM by Kinomescan method relative to control.
Data set [19] addresses Vascular endothelial growth factor receptor 1 (Homo sapiens) (UniProt P17948). The experiment in a line: Binding affinity to wild-type human partial length FLT1 (R781 to F1239 residues) expressed in bacterial expression system assessed as remaining unbound target protein level at 1000 nM by Kinomescan method relative to control.
Data set [20] addresses SRSF protein kinase 1 (Homo sapiens) (UniProt Q96SB4). The data set is described as follows: Binding affinity to wild-type human full length SRPK1 (M1 to S655 residues) expressed in bacterial expression system assessed as remaining unbound target protein level at 1000 nM by Kinomescan method relative to control. The procedure, abridged: as §1
Data set [21] deals with RAC-alpha serine/threonine-protein kinase (Homo sapiens) (UniProt P31749). The experiment in a line: Binding affinity to wild-type human partial length AKT1 expressed in bacterial expression system assessed as remaining unbound target protein level at 1000 nM by Kinomescan method relative to control. The procedure, abridged: as §2
For data set [22], the target named is Ephrin type-A receptor 4 (Homo sapiens) (UniProt P54764). The data set is described as follows: Binding affinity to wild-type human partial length EPHA4 (T601 to R897 residues) expressed in bacterial expression system assessed as remaining unbound target protein level at 1000 nM by Kinomescan method relative to control.
Chain of Ephrin type-A receptor 4 (Homo sapiens) (P54764 whole entry, the tested form may be a part): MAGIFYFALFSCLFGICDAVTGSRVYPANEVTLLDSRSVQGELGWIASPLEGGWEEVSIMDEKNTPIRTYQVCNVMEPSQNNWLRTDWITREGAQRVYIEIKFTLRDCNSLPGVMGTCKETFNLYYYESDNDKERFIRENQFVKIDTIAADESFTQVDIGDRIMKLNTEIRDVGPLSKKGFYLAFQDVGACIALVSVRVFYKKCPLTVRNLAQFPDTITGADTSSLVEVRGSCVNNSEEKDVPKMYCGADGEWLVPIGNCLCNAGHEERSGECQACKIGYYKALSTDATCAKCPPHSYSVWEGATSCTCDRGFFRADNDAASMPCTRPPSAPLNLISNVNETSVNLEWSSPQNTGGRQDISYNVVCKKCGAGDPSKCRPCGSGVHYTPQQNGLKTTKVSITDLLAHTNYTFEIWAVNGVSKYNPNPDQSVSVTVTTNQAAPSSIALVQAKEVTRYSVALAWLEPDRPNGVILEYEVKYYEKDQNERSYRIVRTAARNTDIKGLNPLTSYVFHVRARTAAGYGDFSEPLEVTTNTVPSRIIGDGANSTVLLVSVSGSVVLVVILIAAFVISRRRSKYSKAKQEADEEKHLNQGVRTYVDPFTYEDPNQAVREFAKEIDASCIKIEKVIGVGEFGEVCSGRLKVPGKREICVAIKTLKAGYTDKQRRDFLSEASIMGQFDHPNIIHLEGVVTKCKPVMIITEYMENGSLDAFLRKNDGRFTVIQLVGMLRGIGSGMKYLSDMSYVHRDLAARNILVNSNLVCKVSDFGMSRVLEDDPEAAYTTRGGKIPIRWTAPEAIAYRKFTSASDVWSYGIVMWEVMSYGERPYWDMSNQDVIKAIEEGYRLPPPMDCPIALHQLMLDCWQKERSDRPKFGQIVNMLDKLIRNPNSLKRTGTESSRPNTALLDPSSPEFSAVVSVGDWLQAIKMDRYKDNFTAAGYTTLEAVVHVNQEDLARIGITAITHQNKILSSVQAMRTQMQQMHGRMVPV

Chain of Ribosomal protein S6 kinase alpha-5 (Homo sapiens) (O75582 whole entry, looked up, the tested form may be a part): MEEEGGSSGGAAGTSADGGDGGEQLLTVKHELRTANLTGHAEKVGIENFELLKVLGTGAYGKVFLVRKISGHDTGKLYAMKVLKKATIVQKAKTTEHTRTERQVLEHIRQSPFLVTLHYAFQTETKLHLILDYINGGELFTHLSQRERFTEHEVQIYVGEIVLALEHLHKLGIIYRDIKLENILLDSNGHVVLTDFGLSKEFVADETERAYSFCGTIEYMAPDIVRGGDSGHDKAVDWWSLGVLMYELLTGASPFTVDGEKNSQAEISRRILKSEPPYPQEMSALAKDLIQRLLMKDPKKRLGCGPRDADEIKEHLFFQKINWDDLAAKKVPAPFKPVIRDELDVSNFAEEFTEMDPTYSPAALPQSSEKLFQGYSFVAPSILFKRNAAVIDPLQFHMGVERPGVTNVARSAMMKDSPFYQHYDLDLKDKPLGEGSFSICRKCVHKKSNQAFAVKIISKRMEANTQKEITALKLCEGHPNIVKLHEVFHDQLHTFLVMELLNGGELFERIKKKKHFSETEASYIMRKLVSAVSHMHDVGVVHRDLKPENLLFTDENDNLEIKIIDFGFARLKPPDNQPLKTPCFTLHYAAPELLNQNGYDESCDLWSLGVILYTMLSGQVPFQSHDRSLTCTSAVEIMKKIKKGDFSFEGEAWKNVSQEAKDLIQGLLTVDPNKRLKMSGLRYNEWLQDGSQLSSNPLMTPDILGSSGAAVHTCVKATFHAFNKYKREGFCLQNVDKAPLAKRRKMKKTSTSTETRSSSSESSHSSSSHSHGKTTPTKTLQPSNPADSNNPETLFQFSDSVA
Chain of Receptor tyrosine-protein kinase erbB-3 (Homo sapiens) (P21860 whole entry, the tested form may be a part): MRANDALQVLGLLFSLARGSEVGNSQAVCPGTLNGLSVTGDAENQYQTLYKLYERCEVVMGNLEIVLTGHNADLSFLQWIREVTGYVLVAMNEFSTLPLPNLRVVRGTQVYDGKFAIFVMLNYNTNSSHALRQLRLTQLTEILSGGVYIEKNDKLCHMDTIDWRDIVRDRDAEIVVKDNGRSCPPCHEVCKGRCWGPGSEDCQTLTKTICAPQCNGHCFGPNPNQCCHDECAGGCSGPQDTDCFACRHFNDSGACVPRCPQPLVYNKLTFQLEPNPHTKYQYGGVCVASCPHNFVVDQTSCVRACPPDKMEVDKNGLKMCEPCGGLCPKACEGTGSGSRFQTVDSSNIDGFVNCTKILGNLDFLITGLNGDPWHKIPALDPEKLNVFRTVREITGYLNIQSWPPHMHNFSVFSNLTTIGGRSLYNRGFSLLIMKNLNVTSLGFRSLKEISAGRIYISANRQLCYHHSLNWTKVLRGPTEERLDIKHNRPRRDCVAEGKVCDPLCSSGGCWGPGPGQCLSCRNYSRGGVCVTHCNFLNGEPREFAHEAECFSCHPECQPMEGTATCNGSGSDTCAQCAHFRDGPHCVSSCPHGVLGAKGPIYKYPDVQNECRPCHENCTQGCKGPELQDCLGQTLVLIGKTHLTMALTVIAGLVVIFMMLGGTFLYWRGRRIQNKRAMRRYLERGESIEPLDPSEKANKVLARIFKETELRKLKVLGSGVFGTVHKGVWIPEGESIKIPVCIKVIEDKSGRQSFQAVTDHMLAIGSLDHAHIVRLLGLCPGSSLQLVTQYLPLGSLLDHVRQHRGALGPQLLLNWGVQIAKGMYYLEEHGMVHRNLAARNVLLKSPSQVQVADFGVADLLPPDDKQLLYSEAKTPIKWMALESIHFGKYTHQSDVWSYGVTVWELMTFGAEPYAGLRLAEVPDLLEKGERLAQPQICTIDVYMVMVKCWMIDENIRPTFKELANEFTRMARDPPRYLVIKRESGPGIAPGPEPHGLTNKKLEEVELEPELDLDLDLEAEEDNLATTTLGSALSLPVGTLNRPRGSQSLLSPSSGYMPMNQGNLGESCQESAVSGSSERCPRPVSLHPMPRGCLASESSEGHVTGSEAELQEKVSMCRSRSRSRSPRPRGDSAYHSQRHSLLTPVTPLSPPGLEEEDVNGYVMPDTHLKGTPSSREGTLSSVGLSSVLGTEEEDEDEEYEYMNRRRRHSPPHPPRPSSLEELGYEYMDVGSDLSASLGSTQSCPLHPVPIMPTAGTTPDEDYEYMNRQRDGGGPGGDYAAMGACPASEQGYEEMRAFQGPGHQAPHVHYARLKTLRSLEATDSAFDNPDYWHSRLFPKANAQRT
Chain of RAC-alpha serine/threonine-protein kinase (Homo sapiens) (P31749 whole entry, the tested form may be a part): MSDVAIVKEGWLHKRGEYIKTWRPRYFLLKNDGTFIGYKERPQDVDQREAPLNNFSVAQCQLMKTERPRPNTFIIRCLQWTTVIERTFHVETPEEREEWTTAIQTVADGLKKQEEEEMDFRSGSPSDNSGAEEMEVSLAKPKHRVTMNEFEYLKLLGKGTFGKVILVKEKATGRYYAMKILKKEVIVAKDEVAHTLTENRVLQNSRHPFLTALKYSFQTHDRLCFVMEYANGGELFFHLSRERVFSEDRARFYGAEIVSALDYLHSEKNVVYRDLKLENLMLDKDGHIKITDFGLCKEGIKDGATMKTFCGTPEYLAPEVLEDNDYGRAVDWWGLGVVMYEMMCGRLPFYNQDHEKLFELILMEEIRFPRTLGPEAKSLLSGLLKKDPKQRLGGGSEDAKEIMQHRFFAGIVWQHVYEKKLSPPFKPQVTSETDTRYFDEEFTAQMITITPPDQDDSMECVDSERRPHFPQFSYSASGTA
Chain of Dual specificity protein kinase CLK4 (Homo sapiens) (Q9HAZ1 whole entry, looked up, the tested form may be a part): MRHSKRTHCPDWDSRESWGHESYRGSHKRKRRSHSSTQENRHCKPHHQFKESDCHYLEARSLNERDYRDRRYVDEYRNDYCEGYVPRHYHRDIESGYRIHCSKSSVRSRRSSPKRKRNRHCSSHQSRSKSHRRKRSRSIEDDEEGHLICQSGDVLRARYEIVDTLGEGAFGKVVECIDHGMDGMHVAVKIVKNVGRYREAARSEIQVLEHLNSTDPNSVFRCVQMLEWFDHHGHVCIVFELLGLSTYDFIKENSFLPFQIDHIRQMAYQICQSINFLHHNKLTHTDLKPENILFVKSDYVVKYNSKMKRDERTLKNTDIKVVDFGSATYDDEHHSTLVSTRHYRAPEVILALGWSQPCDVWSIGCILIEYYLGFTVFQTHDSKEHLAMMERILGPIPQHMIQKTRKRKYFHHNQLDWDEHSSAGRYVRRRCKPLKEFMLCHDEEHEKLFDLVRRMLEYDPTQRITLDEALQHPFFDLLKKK
Chain of Serine/threonine-protein kinase MAK (Homo sapiens) (P20794 whole entry, the tested form may be a part): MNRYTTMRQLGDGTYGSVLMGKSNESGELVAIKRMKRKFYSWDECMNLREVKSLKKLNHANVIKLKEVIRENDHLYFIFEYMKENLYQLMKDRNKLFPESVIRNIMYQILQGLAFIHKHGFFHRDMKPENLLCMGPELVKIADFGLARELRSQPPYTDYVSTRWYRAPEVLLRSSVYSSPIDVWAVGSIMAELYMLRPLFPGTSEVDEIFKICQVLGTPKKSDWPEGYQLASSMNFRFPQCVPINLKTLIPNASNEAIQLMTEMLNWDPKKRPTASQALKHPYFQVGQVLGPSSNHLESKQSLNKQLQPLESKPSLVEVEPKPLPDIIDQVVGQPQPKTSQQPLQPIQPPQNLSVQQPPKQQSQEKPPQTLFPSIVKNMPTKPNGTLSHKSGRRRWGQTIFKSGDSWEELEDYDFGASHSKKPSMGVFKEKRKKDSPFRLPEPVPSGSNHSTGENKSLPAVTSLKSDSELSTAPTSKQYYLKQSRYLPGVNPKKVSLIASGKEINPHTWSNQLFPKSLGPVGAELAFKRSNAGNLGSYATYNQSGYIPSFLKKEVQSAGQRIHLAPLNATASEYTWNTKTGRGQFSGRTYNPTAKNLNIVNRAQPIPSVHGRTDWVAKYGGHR

On to `COCCN[C@H]1CC[C@H](Nc2cc(-c3csc(NCC4(C#N)CCOCC4)n3)c(Cl)cn2)CC1`, for which the Activity in data set [1] worked out at 9.2%; in [2], 100%; in data set [3], 100%; in data set [4] it was 100%; in data set [6] it was 92%; in [7] it was 99%. The Activity in data set [8] came out at 98%; in data set [10] it was 99%; in data set [11] it was 95%; in data set [12] it was 85%; in data set [13], 93%; in data set [14], 57%. The Activity was determined as 100% in [15]; 90% in data set [16]; 90% in data set [17]; 98% in data set [18]; 98% in [19]; 66% in data set [20]. For the same compound, the Activity was determined as 92% in data set [21] and 96% in [22]. The same compound had a clearance in [5] of 11.9 mL/min/kg. Further, the time to peak (Tmax) in data set [9] was determined as 4.98 min.
